The nature of series [1]: Intrinsic clearance in human liver microsomes. Type of series: ADME. As to conditions: read-out: CLH. (In general: Microsomes from liver hold many membrane-bound enzymes, among them those of drug oxidation.)
Series [2] concerns Rhesus monkey. Put plainly: Dose normalized AUC (0 to 24 hrs) in monkey at 1 mg/kg, po administered as single dose. Format: ADME, organism-based, Macaca mulatta. As to conditions: in vivo. The procedure, abridged:
(§1)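 Single oral dose of 1 mg/kg. Vehicle was 20% HPBCD for mouse and 0.4% HPMC for dog and monkey. Plasma AUC over 0–24 h, dose-normalized, reported in μM·h.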

Series [3] concerns Mus musculus. Put plainly: Dose normalized AUC (0 to 24 hrs) in mouse at 1 mg/kg, po administered as single dose. Format: ADME, organism-based. The note with it: in vivo. Put shortly:
as §1

Series [4] is described as follows: Antiproliferative activity against human SJSA1 cells expressing wild type p53 after 72 hrs by CellTitre-Glo assay. The note with it: SJSA-1, 72 h.
The nature of series [5]: Solubility of compound in pH 7.4 phosphate buffer. Format: physicochemical.
Series [6] addresses T1, Tumour suppressor p53/oncoprotein Mdm2 (Homo sapiens, UniProt Q00987). Put plainly: Inhibition of MDM2/p53 interaction in human HCT116 cells assessed as activation of p53 transcription by luciferase reporter gene assay. Type of series: cell-based, HCT-116. The procedure, abridged: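 p53 transcriptional activation measured in HCT116 cells with a p53 response element–driven luciferase reporter (P53RE-Luc).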

For series [7], the system named is Canis familiaris. Put plainly: Dose normalized AUC (0 to 24 hrs) in dog at 1 mg/kg, po administered as single dose. Format: ADME, organism-based, Canis lupus familiaris. As to conditions: in vivo. Put shortly: as §1
A short description of series [8]: Antiproliferative activity against human HCT116 cells expressing wild type p53 after 72 hrs by CellTitre-Glo assay. Type of series: functional, cell-based. The note with it: HCT-116, 72 h. Put shortly:
(§2)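 Cancer cell lines of known p53 coding-region status (checked by direct sequencing) were exposed to the compound for 72 h. Viability was read with CellTiter-Glo, and the IC50 was taken from these readings.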

For series [9], the system named is SK-UT-1. The series is described as follows: Antiproliferative activity against human SK-UT-1 cells harboring mutant p53 after 72 hrs by CellTitre-Glo assay. Type of series: functional, cell-based. The note with it: SK-UT-1, 72 h. Put shortly:
as §2

Series [10] is described as follows: Antiproliferative activity against p53 null human H1299 cells after 72 hrs by CellTitre-Glo assay. Type of series: functional, cell-based. As to conditions: NCI-H1299, 72 h. Put shortly:
as §2

Series [11] has as its system SJSA-1. Put plainly: Induction of apoptosis in human SJSA1 cells assessed as caspase 3/7 activation. Format: functional, cell-based.
Series [12] deals with T1, Tumour suppressor p53/oncoprotein Mdm2. Put plainly: Inhibition of human recombinant His-tagged MDM2 (1 to 118 residues) interaction with FAM-tagged p53-based peptide (unknown origin) incubated for 15 mins by fluorescence polarization assay. Type of series: protein assay. (In fluorescence polarisation assays a small probe gives low polarisation when free and higher when bound to something large.)

Series [13] in a line: Permeability from apical to basolateral side in human Caco2 cells. Type of series: ADME, cell-based. The note with it: Caco-2, read-out: permeability.
Series [14] concerns A2780. The series is described as follows: Antitumor activity against human A2780 cells xenografted in nude mouse harboring wild type p53 assessed as tumor growth inhibition at 40 mg/kg, ip once weekly for 15 days relative to control. The note with it: 360 h, read-out: TGI. (In general: A xenograft is tissue or cells of one species grown in another, often human tumour cells in immunodeficient mice.)

For series [15], the system named is A549. The series is described as follows: Antitumor activity against human A549 cells xenografted in nude mouse assessed as tumor growth inhibition at 20 mg/kg, ip once weekly for 30 days relative to control. Type of series: functional. As to conditions: 720 h, read-out: TGI. The procedure, abridged:
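Mice bearing A549 NSCLC xenografts. The test agent was given orally, either daily or intermittently (daily for 3 days, then 4 days off). Paclitaxel was given at 20 mg/kg ip weekly, alone or in combination. Read-out was tumor growth inhibition.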

Series [16] is described as follows: Oral bioavailability in mouse at 20 mg/kg. As to conditions: in vivo. Format: ADME, organism-based.
Series [17] in a line: AUC in mouse at 20 mg/kg, po or 2 mg/kg, iv. Type of series: ADME, organism-based. The note with it: in vivo.

As usually defined, the IC50 is the concentration at which inhibition is half-maximal. Usually solubility stands for the dissolved amount per volume that the medium holds. In general, EC50 refers to the concentration that produces a half-maximal response. A word on the bioavailability: it is dose-corrected exposure relative to a reference, in per cent. As usually defined, the AUC is the area under the concentration-time curve, a measure of exposure.

Each structure is given as a SMILES string. Values after ≈ are worked out from the molar mass of the structure shown. Bounds are passed on as bounds.

T1 sequence (P04637 whole entry): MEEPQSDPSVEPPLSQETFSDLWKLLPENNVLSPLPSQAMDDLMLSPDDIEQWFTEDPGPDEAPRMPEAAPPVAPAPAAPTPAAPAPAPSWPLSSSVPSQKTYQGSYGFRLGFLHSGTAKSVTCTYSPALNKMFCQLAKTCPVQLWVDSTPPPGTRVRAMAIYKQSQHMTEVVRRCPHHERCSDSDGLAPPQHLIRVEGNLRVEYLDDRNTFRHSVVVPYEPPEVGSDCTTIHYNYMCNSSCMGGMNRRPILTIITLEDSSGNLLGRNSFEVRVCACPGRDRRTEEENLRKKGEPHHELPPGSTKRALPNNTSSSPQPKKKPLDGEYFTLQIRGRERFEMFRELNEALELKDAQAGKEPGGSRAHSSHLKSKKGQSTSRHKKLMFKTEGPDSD
T1 sequence (Q00987 whole entry): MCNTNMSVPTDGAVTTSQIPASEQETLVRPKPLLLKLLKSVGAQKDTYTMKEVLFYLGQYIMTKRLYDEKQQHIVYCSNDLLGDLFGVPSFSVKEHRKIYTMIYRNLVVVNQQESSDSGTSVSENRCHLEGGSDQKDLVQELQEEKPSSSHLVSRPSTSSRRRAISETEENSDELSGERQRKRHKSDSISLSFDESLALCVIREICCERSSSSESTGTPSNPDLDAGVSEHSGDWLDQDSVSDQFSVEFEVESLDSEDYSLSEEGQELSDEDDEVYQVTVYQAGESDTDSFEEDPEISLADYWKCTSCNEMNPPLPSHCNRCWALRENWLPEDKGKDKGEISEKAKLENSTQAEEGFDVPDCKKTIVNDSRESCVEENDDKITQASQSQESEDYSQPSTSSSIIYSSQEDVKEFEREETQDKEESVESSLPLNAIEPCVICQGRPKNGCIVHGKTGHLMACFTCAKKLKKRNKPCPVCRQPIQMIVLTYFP

In the case of `CCC[C@@H]1N(C(=O)c2cnccc2C(F)(F)F)CCC[C@]1(Oc1csc(C(F)(F)F)c1)C(=O)N1CCN(c2ccccc2OCCO)CC1` (single isomer, unassigned), the CLint scaled in series [1] was 14 mL/min/kg. For the same molecule, the values for the AUC/dose in [2], in [3] and in series [7] were 0.3 µM·h, 2 µM·h and 0.2 µM·h, respectively. In addition, the half-maximal inhibitory concentration (IC50) in series [4] is 180 nM; in series [8], 390 nM; in series [9], more than 17000 nM; in series [10], more than 17000 nM; in series [11], 300 nM; in series [12], 15 nM. This molecule also had a solubility in [5] of 10 µM (≈ 7.15 µg/mL). Moreover, in series [6], the EC50 amounted to 400 nM.

The molecule `COCCOc1ccccc1N1CCN(C(=O)[C@]2(Oc3ccc(C(F)(F)F)cc3)CCCN(C(=O)c3cnccc3C(F)(F)F)[C@@H]2CCO)CC1` had an IC50 in [4] of 530 nM.

For `CCC[C@@H]1N(C(=O)c2cnccc2C(F)(F)F)CCC[C@]1(Oc1csc(C(F)(F)F)c1)C(=O)N1CCN(c2ccccc2OCC(=O)NC)CC1` (single isomer, unassigned), in series [13], the Papp A→B came to 18.1 ×10⁻⁶ cm/s. The CLint scaled in [1] turned out to be 13 mL/min/kg. The AUC/dose in series [2] stood at 0.3 µM·h; in [3] it was 2 µM·h; in series [7] it was 0.2 µM·h. Besides, the IC50 is 110 nM in series [4]; 470 nM in series [8]; more than 10000 nM in series [9]; more than 17000 nM in [10]; 300 nM in series [11]; 4 nM in [12]. For the same molecule, in series [5], the concentration in solution (solubility) came to 12 µM (≈ 8.9 µg/mL). In addition, the concentration for a half-maximal effect (EC50) in series [6] stood at 400 nM.

For the molecule `CCC[C@H]1N(C(=O)c2cnccc2C(F)(F)F)CCC[C@@]1(Oc1csc(C(F)(F)F)c1)C(=O)N1CCN(c2ccccc2OCC(=O)O)CC1`, the Papp A→B in series [13] stood at 0.7 ×10⁻⁶ cm/s. In series [3], the AUC/dose turned out to be 0.02 µM·h. Also, the half-maximal inhibitory concentration (IC50) in [4] amounted to 1100 nM; in [12], 2 nM.

Take `CCC[C@H]1N(C(=O)c2cnccc2C(F)(F)F)CCC[C@@]1(Oc1csc(C(F)(F)F)c1)C(=O)N1CCN(c2ccccc2OCCCCC(=O)O)CC1`: the figures for the concentration for half-maximal inhibition (IC50) in [4] and in series [12] were 170 nM and 7 nM, respectively.

As to `CCC[C@H]1N(C(=O)c2cnccc2C(F)(F)F)CCC[C@@]1(Oc1csc(C(F)(F)F)c1)C(=O)N1CCN(c2ccccc2OCC(C)(C)O)CC1`, the half-maximal inhibitory concentration (IC50) in series [4] is 600 nM; in [12], 23 nM.

Regarding `CCC[C@H]1N(C(=O)c2cnccc2C(F)(F)F)CCC[C@@]1(Oc1cc(I)cs1)C(=O)N1CCN(c2ccccc2OCCO)CC1` (racemic), the IC50 in [12] amounted to 90 nM.

As for `CCC[C@H]1N(C(=O)c2cnccc2C(F)(F)F)CCC[C@@]1(Oc1csc(C(F)(F)F)c1)C(=O)N1CCN(c2ccccc2OCC(C)(C)C(=O)O)CC1`, the half-maximal inhibitory concentration (IC50) in series [4] is 260 nM; in series [12], 4 nM.

On to `CCC[C@H]1N(C(=O)c2cnccc2C(F)(F)F)CCC[C@@]1(Oc1csc(C(F)(F)F)c1)C(=O)N1CCN(c2ccccc2OC(C)(C)C(=O)O)CC1`, for which the IC50 in [4] worked out at 80 nM; in series [12] it was 11 nM.

Consider `CCC[C@@H]1N(C(=O)c2cnccc2C(F)(F)F)CCC[C@]1(Oc1csc(C(F)(F)F)c1)C(=O)N1CCN(c2ccccc2OCCC(C)(C)C(=O)O)CC1` (single isomer, unassigned), for which the IC50 in [4] came to 280 nM; in series [12] it was 10 nM.

With `CCC[C@H]1N(C(=O)c2cnccc2C(F)(F)F)CCC[C@@]1(Oc1csc(C(F)(F)F)c1Cl)C(=O)N1CCN(c2ccccc2OCCO)CC1`, the half-inhibitory concentration (IC50) in series [12] is 130 nM.

As for `CCC[C@@H]1N(C(=O)c2cnccc2C(F)(F)F)CCC[C@]1(Oc1csc(C(F)(F)F)c1)C(=O)N1CCN(c2ccccc2OCC2(CC(=O)O)CC2)CC1` (single isomer, unassigned), the IC50 in series [12] turned out to be 33 nM.

Turning to `C=CC[C@H]1N(C(=O)c2cnccc2C(F)(F)F)CCC[C@@]1(Oc1cc(C2CC2)cs1)C(=O)N1CCN(c2ccccc2OCCCC(=O)O)CC1`, in series [12], the IC50 stood at 3500 nM.

As to `COc1ccc(C2=N[C@@H](c3ccc(Cl)cc3)[C@@H](c3ccc(Cl)cc3)N2C(=O)N2CCNC(=O)C2)c(OC(C)C)c1` [NUTLIN-3], the concentration for half-maximal inhibition (IC50) in [4] worked out at 1900 nM.

Consider `CCC[C@H]1N(C(=O)c2cnccc2C(F)(F)F)CCC[C@@]1(Oc1csc(C(F)(F)F)c1C)C(=O)N1CCN(c2ccccc2OCCO)CC1`, for which, in [12], the half-maximal inhibitory concentration (IC50) turned out to be 58 nM.

As to `CCC[C@@H]1N(C(=O)c2cnccc2C(F)(F)F)CCC[C@]1(Oc1cc(C(F)(F)F)n(C)n1)C(=O)N1CCN(c2ccccc2OCCO)CC1` (racemic), the IC50 in series [12] is 6300 nM.

Take `CCC[C@@H]1N(C(=O)c2cnccc2C(F)(F)F)CCC[C@]1(Oc1cc(C(F)(F)F)cs1)C(=O)N1CCN(c2ccccc2OCCO)CC1` (racemic): the IC50 in series [12] came out at 170 nM.

As to `CCC[C@H]1N(C(=O)c2cnccc2C(F)(F)F)CCC[C@@]1(Oc1cccs1)C(=O)N1CCN(c2ccccc2OCCO)CC1` (racemic), in series [12], the IC50 stood at 2900 nM.

`COc1ccccc1N1CCN(C(=O)C2(Oc3ccc(C(F)(F)F)cc3)CCCN(C(=O)c3cnccc3C(F)(F)F)C2)CC1` (stereo not given) gave an IC50 in series [4] of 5500 nM.

On to `CC(=O)O[C@@]12CO[C@@H]1C[C@H](O)[C@@]1(C)C(=O)[C@H](O)C3=C(C)[C@@H](OC(=O)[C@H](O)[C@@H](NC(=O)OC(C)(C)C)c4ccccc4)C[C@@](O)([C@@H](OC(=O)c4ccccc4)[C@H]21)C3(C)C` [DOCETAXEL ANHYDROUS], for which, in series [14], the inhibition in vivo at 40 mg/kg came to 53%.

Turning to `CCC[C@@H]1N(C(=O)c2cnccc2C(F)(F)F)CCC[C@]1(Oc1csc(C(F)(F)C(F)(F)F)c1)C(=O)N1CCN(c2ccccc2OCCO)CC1` (single isomer, unassigned), the half-inhibitory concentration (IC50) in series [4] stood at 1100 nM; in series [12], 25 nM.

In the case of `CC(=O)O[C@H]1C(=O)[C@@]2(C)[C@H]([C@H](OC(=O)c3ccccc3)[C@]3(O)C[C@H](OC(=O)[C@H](O)[C@@H](NC(=O)c4ccccc4)c4ccccc4)C(C)=C1C3(C)C)[C@]1(OC(C)=O)CO[C@@H]1C[C@@H]2O` [PACLITAXEL], in [15], the inhibition in vivo at 20 mg/kg is 54%.

`CCC[C@@H]1N(C(=O)c2cnccc2C(F)(F)F)CCC[C@]1(Oc1nc(C(F)(F)F)cs1)C(=O)N1CCN(c2ccccc2OCCO)CC1` (racemic): the IC50 in series [12] is 1100 nM.

In the case of `CCC[C@@H]1N(C(=O)c2cnccc2C(F)(F)F)CCC[C@]1(Oc1ccc(C(F)(F)F)cc1)C(=O)N1CCN(c2ccccc2OCCO)CC1` (single isomer, unassigned), the Papp A→B in series [13] was 9.9 ×10⁻⁶ cm/s. For the same molecule, the CLint scaled in [1] turned out to be 23 mL/min/kg. This molecule also came in with an AUC/dose in [3] of 1.2 µM·h. Also, the IC50 in series [4] came to 460 nM; in [12], 40 nM. Also, in [16], the bioavailability was 92%. The area under the curve (AUC) in series [17] is 8.7 µM·h.

With `CCC[C@H]1N(C(=O)c2cnccc2C(F)(F)F)CCC[C@@]1(Oc1cc(C(F)(F)F)sc1C)C(=O)N1CCN(c2ccccc2OCCO)CC1`, the IC50 in series [12] came to 470 nM.

With `CCC[C@H]1N(C(=O)c2cnccc2C(F)(F)F)CCC[C@@]1(Oc1csc(C(F)(F)F)c1)C(=O)N1CCN(c2ccccc2OC(C)(C)CO)CC1`, the concentration for half-maximal inhibition (IC50) in series [4] came to 1100 nM; in series [12] it was 25 nM.
